Reference: ChEMBL document CHEMBL1250542, “Synthesis and biological evaluation of a series of aromatic bisphosphonates” (Bioorg Med Chem, 2010)
pIC50: −log10 of the molar value. Active and inactive are the calls of the source. No cut-off for these calls is given here.

Key:
K562 [1] = assay: Anticancer activity against human K562 cells assessed as inhibition of DNA synthesis by [3H]thymidine incorporation assay; format: functional, cell-based
Method in brief: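 [³H]thymidine (3.75 Ci/mmol in media) was added at 44 or 68 h. At 48 or 72 h, cells were harvested onto glass microfiber paper and incorporated label was scintillation counted. Proliferation is expressed as % of untreated cells, mean S.E., n = 4.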

[2] = molecular target: T1, Geranylgeranyl pyrophosphate synthase (Homo sapiens) (UniProt O95749); assay: Inhibition of GST-tagged human recombinant GGDPS expressed in BL21 gold bacteria at 10 uM by liquid scintillation counting
T1 sequence (whole entry): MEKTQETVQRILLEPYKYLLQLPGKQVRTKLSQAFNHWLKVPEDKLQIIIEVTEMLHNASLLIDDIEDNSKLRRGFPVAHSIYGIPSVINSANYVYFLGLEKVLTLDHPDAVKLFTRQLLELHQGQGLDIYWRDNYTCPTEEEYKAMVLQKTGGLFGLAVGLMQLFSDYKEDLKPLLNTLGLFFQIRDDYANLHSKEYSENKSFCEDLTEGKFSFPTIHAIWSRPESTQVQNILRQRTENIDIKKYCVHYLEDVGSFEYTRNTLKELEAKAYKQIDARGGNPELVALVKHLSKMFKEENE
Method in brief: (§1)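 Purified recombinant human GGDPS in buffer containing 0.5 mM MgCl₂ and 0.5 mM ZnCl₂ was preincubated with compounds for 10 min. Reactions were started with ¹⁴C-IPP plus FPP and run for 1 h at 37 °C. Products were extracted into water-saturated butanol, washed twice with saturated water, and counted by liquid scintillation. Data are from a single-concentration screen and concentration–response curves with IC₅₀ extrapolated, mean SD, n = 2.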

K562 [3] = assay: Inhibition of GGTase1 in human K562 cells assessed as reduction of Rap1a protein geranylgeranylation at 12.5 uM after 48 hrs by Western blotting; format: cell-based
Method in brief: (§2)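 Prenylation in intact cells: K562 cells at 5 × 10⁵ cells/mL were incubated with compounds or lovastatin for 48 h, as a single-concentration screen or a concentration series. Lysates were made in 2% SDS/66 mM Tris and protein was measured by BCA. Samples were resolved on 12% and 15% gels, transferred to PVDF, and probed for pan-Ras, Rap1a or Rab6, with α-tubulin as reference. Detection was by ECL.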

[4] = molecular target: T2, Farnesyl pyrophosphate synthase (Homo sapiens) (UniProt P14324); assay: Inhibition of FDPS in human K562 cells assessed as reduction of Ras protein farnesylation after 48 hrs by Western blotting; format: cell-based; method in brief: as §2
T2 sequence (whole entry): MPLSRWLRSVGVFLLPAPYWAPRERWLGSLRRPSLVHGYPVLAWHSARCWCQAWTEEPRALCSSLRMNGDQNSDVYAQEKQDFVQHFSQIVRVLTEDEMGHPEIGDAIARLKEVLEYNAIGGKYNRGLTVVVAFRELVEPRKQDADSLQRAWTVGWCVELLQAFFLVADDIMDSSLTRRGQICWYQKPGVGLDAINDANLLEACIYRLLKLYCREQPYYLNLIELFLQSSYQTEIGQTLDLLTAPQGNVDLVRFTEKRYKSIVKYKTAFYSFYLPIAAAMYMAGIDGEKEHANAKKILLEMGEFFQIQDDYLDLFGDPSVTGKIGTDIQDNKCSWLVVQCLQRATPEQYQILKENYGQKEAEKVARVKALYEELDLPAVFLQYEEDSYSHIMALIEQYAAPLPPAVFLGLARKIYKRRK

K562 [5] = assay: Inhibition of GGTase1 in human K562 cells assessed as reduction of Rap1a protein geranylgeranylation at 50 uM after 48 hrs by Western blotting; format: cell-based; method in brief: as §2
[6] = molecular target: T3, Geranylgeranyl pyrophosphate synthase (Homo sapiens, UniProt O95749); assay: Inhibition of GST-tagged human recombinant GGDPS expressed in BL21 gold bacteria by liquid scintillation counting; method in brief: as §1
T3 sequence (O95749 whole entry): T1 sequence (whole entry)

K562 [7] = assay: Inhibition in human K562 cells assessed as reduction of RAB6 protein geranylgeranylation after 48 hrs by Western blotting
[8] = molecular target: T1, Geranylgeranyl pyrophosphate synthase (Homo sapiens); assay: Inhibition of GGDPS in human K562 cells assessed as reduction Rap1a protein geranylgeranylation after 48 hrs by Western blotting in presence GGPP; format: cell-based
Method in brief: (§3)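 Add-back assay: K562 cells at 5 × 10⁵ cells/mL were exposed for 48 h to compounds, or to lovastatin, with or without exogenous mevalonate, FPP or GGPP. Lysates were made in 2% SDS/66 mM Tris and protein was measured by BCA. Samples were run on 12% and 15% SDS gels, transferred to PVDF, and immunoblotted for pan-Ras, Rap1a or Rab6, with α-tubulin as reference. Detection was by ECL.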

[9] = molecular target: T1, Geranylgeranyl pyrophosphate synthase (Homo sapiens); assay: Inhibition of GGDPS in human K562 cells assessed as reduction Rab6 protein geranylgeranylation after 48 hrs by Western blotting in presence GGPP; format: cell-based; method in brief: as §3
[10] = molecular target: T2, Farnesyl pyrophosphate synthase (Homo sapiens); assay: Inhibition of FDPS in human K562 cells assessed as reduction Ras protein farnesylation after 48 hrs by Western blotting in presence of mevalonate and FPP; format: cell-based; method in brief: as §3
K562 [11] = assay: Inhibition of GGTase1 in human K562 cells assessed as reduction of Rap1a protein geranylgeranylation after 48 hrs by Western blotting; format: cell-based; method in brief: as §2

CC(C)=CCC/C(C)=C/CC(Cc1cccc(CC=C(C)C)c1)(P(=O)(O)O)P(=O)(O)O
inhibition (K562 [1]): Active | inhibition activity call (active/not active) [2]: Active | Activity (K562 [3]): Active | inhibition [4]: inactive | inhibition (K562 [5]): Active | pIC50 [6]: 6.60 | inhibition (K562 [7]): Active | inhibition [8]: inactive | inhibition [9]: inactive | inhibition [10]: Active

CC(C)=CCc1ccc(CC(P(=O)(O)O)P(=O)(O)O)cc1
inhibition activity call (active/not active) [2]: inactive

CC(C)=CCC/C(C)=C/CC(Cc1ccc(CC=C(C)C)cc1)(P(=O)(O)O)P(=O)(O)O
inhibition (K562 [1]): Active | inhibition activity call (active/not active) [2]: Active | inhibition [4]: inactive | inhibition (K562 [5]): Active | pIC50 [6]: 6.10 | inhibition (K562 [7]): Active | inhibition [8]: inactive | inhibition [9]: inactive | inhibition [10]: Active

O=P(O)(O)C(Cc1ccccc1)P(=O)(O)O
inhibition activity call (active/not active) [2]: inactive

CC(C)=CCc1cccc(CC(P(=O)(O)O)P(=O)(O)O)c1
inhibition activity call (active/not active) [2]: inactive

CC[C@H](C)C(=O)O[C@H]1C[C@@H](C)C=C2C=C[C@H](C)[C@H](CC[C@@H]3C[C@@H](O)CC(=O)O3)[C@H]21
inhibition (K562 [11]): Active | inhibition [10]: inactive

CC(C)=CCC/C(C)=C/CC(Cc1cccnc1)(P(=O)(O)O)P(=O)(O)O
inhibition activity call (active/not active) [2]: Active

CC(C)=CCC/C(C)=C/CC(Cc1ccccc1)(P(=O)(O)O)P(=O)(O)O
inhibition activity call (active/not active) [2]: Active
